ChEMBL document CHEMBL2157980, “Discovery of SCH 900229, a Potent Presenilin 1 Selective γ-Secretase Inhibitor for the Treatment of Alzheimer's Disease” (ACS Med Chem Lett, 2012)
Calls of active or inactive are those of the source. The rule behind the calls is not given here.

Experiments:
Presenilin-1 [1] = target: T1, Presenilin-1 (Homo sapiens, UniProt P49768); test: Inhibition of PS1 gamma-secretase assessed as reduction of amyloid beta-40 production by membrane based assay
Outline: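 Aβ40 production was measured in a membrane-based assay. IC50 was the average of at least two measurements, with standard deviation 20%.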

Mus musculus [2] = test: Antialzheimer activity in transgenic CRND8 mouse assessed as decrease of amyloid beta-40 level in cortex at 30 mg/kg, po after 3 hrs; assay type: functional; design: scale not given: the % may be the effect or the level left
Outline: (§1)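 CRND8 mice were dosed orally at 30 mg/kg. Aβ40 in plasma and cortex was measured 3 h post-dose and reported as % change, negative for lowering and positive for increase.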

Presenilin-1 [3] = target: T1, Presenilin-1; test: Inhibition of PS1 gamma-secretase expressed in HEK cells harboring Awe-Lon gene assessed as reduction of amyloid beta-40 production; assay type: cell-based, HEK293
Outline: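 Cell-based Aβ40 production assay in HEK293 cells carrying APP Awe-Lon. IC50 was the average of at least two determinations, with standard deviation 20%.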

Presenilin-2 = Presenilin-2 (Homo sapiens, UniProt P49810); test: Inhibition of PS2 gamma-secretase expressed in HEK cells harboring Awe-Lon gene assessed as reduction of amyloid beta-42 production; assay type: cell-based, HEK293
Chain of Presenilin-2 (P49810 1-297 limits assumed): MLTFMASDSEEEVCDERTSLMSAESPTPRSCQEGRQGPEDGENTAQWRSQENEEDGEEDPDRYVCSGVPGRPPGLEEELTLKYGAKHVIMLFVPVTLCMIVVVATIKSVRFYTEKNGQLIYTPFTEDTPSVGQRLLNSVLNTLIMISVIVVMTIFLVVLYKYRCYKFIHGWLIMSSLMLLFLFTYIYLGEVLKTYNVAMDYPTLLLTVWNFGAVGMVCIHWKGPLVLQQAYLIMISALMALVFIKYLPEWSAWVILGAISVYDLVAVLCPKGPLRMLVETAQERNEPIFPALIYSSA
Chain of Presenilin-2 (P49810 298-448 limits assumed): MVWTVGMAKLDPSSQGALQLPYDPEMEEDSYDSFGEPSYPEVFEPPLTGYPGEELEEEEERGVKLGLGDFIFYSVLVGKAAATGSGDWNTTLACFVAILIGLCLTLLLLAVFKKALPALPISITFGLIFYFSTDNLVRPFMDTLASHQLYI

Mus musculus [4] = test: Antialzheimer activity in transgenic CRND8 mouse assessed as decrease of amyloid beta-40 level in plasma at 30 mg/kg, po after 3 hrs; assay type: functional; design: scale not given: the % may be the effect or the level left; outline: as §1
[5] = Selectivity ratio of IC50 for PS2 gamma-secretase to IC50 for PS1 gamma-secretase
Outline: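 Inhibitors were tested against reconstituted γ-secretase complexes containing PS1 or PS2. The result is expressed as the PS2/PS1 ratio of IC50 values.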

Mus musculus [6] = test: Antialzheimer activity in B6C3F1 mouse assessed as reduction of amyloid beta-40 level in cortex at 10 mg/kg, po after 3 hrs; assay type: functional; design: scale not given: the % may be the effect or the level left
Outline: (§2)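 B6C3F1 mice were dosed orally at 10 or 30 mg/kg. Aβ40 in plasma and cortex was measured 3 h after dosing and expressed as % change, with lowering shown as negative.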

Mus musculus [7] = test: Antialzheimer activity in B6C3F1 mouse assessed as reduction of amyloid beta-40 level in plasma at 10 mg/kg, po after 3 hrs; assay type: functional; design: scale not given: the % may be the effect or the level left; outline: as §2
Mus musculus [8] = test: Toxicity in po dosed transgenic CRND8 mouse assessed as intestinal goblet cell hyperplasia administered bid for 6 days; assay type: organism-based; conditions: in vivo, 144 h
Outline: (§3)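 In the same subchronic design (oral BID dosing for 6 days in CRND8 mice), Notch-related effects were examined as thymus size reduction and intestinal goblet cell hyperplasia.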

[9] = Cmax in rat at 10 mg/kg, po administered with 0.4% HPMC; assay type: ADME, organism-based; design: dose 10 mg/kg, route oral; conditions: in vivo
Outline: (§4)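 Rats (n = 3) were dosed orally at 10 mg/kg in either 20% HPβCD or 0.4% HPMC. AUC(0−∞), Cmax, Tmax and T1/2 were taken from the oral profile, with averaged values. Bioavailability (F) was referenced to iv dosing at 5 mg/kg.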

Canis familiaris [10] = species: Canis familiaris; test: Antialzheimer activity in dog assessed as decrease of amyloid beta-40 level in CSF; assay type: functional, organism-based; conditions: Canis lupus familiaris
[11] = Clearance in rat at 5 mg/kg, iv administered with 0.4% HPMC; assay type: ADME, organism-based; design: dose 5 mg/kg, route intravenous; conditions: in vivo
Outline: (§5)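 CL and Vd(ss) came from iv administration at 5 mg/kg in rat and 2.5 mg/kg each in monkey and dog. Values are averages of three animals per species.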

[12] = Oral bioavailability in rat at 10 mg/kg administered with 20% HPbetaCD; assay type: ADME, organism-based; conditions: in vivo; outline: as §4
Mus musculus [13] = test: Antialzheimer activity in po dosed transgenic CRND8 mouse assessed as decrease of amyloid beta-40 level in plasma administered bid for 6 days; assay type: functional; conditions: 144 h
Outline: (§6)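 In a subchronic study, CRND8 mice were dosed orally BID for 6 days. Aβ40 lowering in plasma and cortex was measured, and ED50 was derived.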

[14] = Half life in rat at 10 mg/kg, po administered with 0.4% HPMC; assay type: ADME, organism-based; design: dose 10 mg/kg, route oral; conditions: in vivo; outline: as §4
[15] = Volume of distribution at steady state in rat at 5 mg/kg, iv administered with 0.4% HPMC; assay type: ADME, organism-based; design: dose 5 mg/kg, route intravenous; conditions: in vivo, read-out: Vdss; outline: as §5
[16] = Half life in monkey at 5 mg/kg, po administered with 0.4% HPMC; conditions: rhesus monkey, in vivo
[17] = Clearance in rat at 5 mg/kg, iv administered with 20% HPbetaCD; assay type: ADME, organism-based; design: dose 5 mg/kg, route intravenous; conditions: in vivo; outline: as §5
Canis familiaris [18] = species: Canis familiaris; test: Antialzheimer activity in dog assessed as decrease of amyloid beta-40 level in cortex; assay type: functional, organism-based; conditions: Canis lupus familiaris
[19] = Half life in dog at 5 mg/kg, po administered with 0.4% HPMC; conditions: in vivo
Mus musculus [20] = test: Antialzheimer activity in po dosed transgenic CRND8 mouse assessed as decrease of amyloid beta-40 level in cortex after 3 hrs; assay type: functional
Outline: (§7)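 CRND8 mice received a single acute oral dose. Plasma and cortical Aβ40 were measured at the 3 h time point, and ED50 was derived from the dose response.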

Mus musculus [21] = test: Antialzheimer activity in B6C3F1 mouse assessed as reduction of amyloid beta-40 level in cortex at 30 mg/kg, po after 3 hrs; assay type: functional; design: scale not given: the % may be the effect or the level left; outline: as §2
[22] = AUC (0 to infinity) in monkey at 5 mg/kg, po administered with 0.4% HPMC; conditions: rhesus monkey, plasma
[23] = Volume of distribution at steady state in dog at 2.5 mg/kg, iv administered with 0.4% HPMC; assay type: ADME, organism-based, Canis lupus familiaris; design: dose 2.5 mg/kg, route intravenous; conditions: in vivo, read-out: Vdss; outline: as §5
Presenilin-1 [24] = target: T1, Presenilin-1; test: Inhibition of PS1 gamma-secretase expressed in HEK cells harboring Awe-Lon gene assessed as notch cleavage; assay type: cell-based, HEK293
[25] = AUC (0 to infinity) in dog at 5 mg/kg, po administered with 0.4% HPMC; conditions: plasma
[26] = Oral bioavailability in rat at 10 mg/kg administered with 0.4% HPMC; assay type: ADME, organism-based; conditions: in vivo; outline: as §4
[27] = Half life in rat at 10 mg/kg, po administered with 20% HPbetaCD; assay type: ADME, organism-based; design: dose 10 mg/kg, route oral; conditions: in vivo; outline: as §4
Mus musculus [28] = test: Toxicity in po dosed transgenic CRND8 mouse assessed as reduction in thymus size administered bid for 6 days; assay type: organism-based; conditions: in vivo, 144 h; outline: as §3
[29] = Oral bioavailability in dog at 5 mg/kg administered with 0.4% HPMC; conditions: in vivo
[30] = Volume of distribution at steady state in rat at 5 mg/kg, iv administered with 20% HPbetaCD; assay type: ADME, organism-based; design: dose 5 mg/kg, route intravenous; conditions: in vivo, read-out: Vdss; outline: as §5
[31] = AUC (0 to infinity) in rat at 10 mg/kg, po administered with 20% HPbetaCD; assay type: ADME, organism-based; design: time infinity, dose 10 mg/kg, route oral; conditions: plasma; outline: as §4
Mus musculus [32] = test: Antialzheimer activity in po dosed transgenic CRND8 mouse assessed as decrease of amyloid beta-40 level in cortex administered bid for 6 days; assay type: functional; conditions: 144 h; outline: as §6
[33] = Tmax in dog at 5 mg/kg, po administered with 0.4% HPMC; conditions: in vivo
[34] = Tmax in rat at 10 mg/kg, po administered with 20% HPbetaCD; assay type: ADME, organism-based; design: dose 10 mg/kg, route oral; conditions: in vivo; outline: as §4
[35] = Tmax in monkey at 5 mg/kg, po administered with 0.4% HPMC; conditions: rhesus monkey, in vivo
[36] = Clearance in dog at 2.5 mg/kg, iv administered with 0.4% HPMC; assay type: ADME, organism-based, Canis lupus familiaris; design: dose 2.5 mg/kg, route intravenous; conditions: in vivo; outline: as §5
Canis familiaris [37] = species: Canis familiaris; test: Antialzheimer activity in dog assessed as decrease of amyloid beta-40 level in plasma; assay type: functional, organism-based; conditions: Canis lupus familiaris
[38] = Oral bioavailability in monkey at 5 mg/kg administered with 0.4% HPMC; conditions: rhesus monkey, in vivo
Mus musculus [39] = test: Antialzheimer activity in B6C3F1 mouse assessed as reduction of amyloid beta-40 level in plasma at 30 mg/kg, po after 3 hrs; assay type: functional; design: scale not given: the % may be the effect or the level left; outline: as §2
[40] = Cmax in monkey at 5 mg/kg, po administered with 0.4% HPMC; conditions: rhesus monkey, in vivo
[41] = Volume of distribution at steady state in monkey at 2.5 mg/kg, iv administered with 0.4% HPMC; assay type: ADME, organism-based, Macaca mulatta; design: dose 2.5 mg/kg, route intravenous; conditions: rhesus monkey, in vivo, read-out: Vdss; outline: as §5
[42] = Clearance in monkey at 2.5 mg/kg, iv administered with 0.4% HPMC; assay type: ADME, organism-based, Macaca mulatta; design: dose 2.5 mg/kg, route intravenous; conditions: rhesus monkey, in vivo; outline: as §5
[43] = Cmax in dog at 5 mg/kg, po administered with 0.4% HPMC; conditions: in vivo
[44] = AUC (0 to infinity) in rat at 10 mg/kg, po administered with 0.4% HPMC; assay type: ADME, organism-based; design: time infinity, dose 10 mg/kg, route oral; conditions: plasma; outline: as §4
[45] = Tmax in rat at 10 mg/kg, po administered with 0.4% HPMC; assay type: ADME, organism-based; design: dose 10 mg/kg, route oral; conditions: in vivo; outline: as §4
Mus musculus [46] = test: Antialzheimer activity in po dosed transgenic CRND8 mouse assessed as decrease of amyloid beta-40 level in plasma after 3 hrs; assay type: functional; outline: as §7
[47] = Cmax in rat at 10 mg/kg, po administered with 20% HPbetaCD; assay type: ADME, organism-based; design: dose 10 mg/kg, route oral; conditions: in vivo; outline: as §4

Work on CC(C)S(=O)(=O)CC[C@@H]1OCC[C@@]2(S(=O)(=O)c3ccc(Cl)cc3)c3c(F)ccc(F)c3OC[C@@H]12 (racemic) [listing 1 of 2 here] yielded an IC50 (Presenilin-1 [1]) of 24 nM, an Activity (Mus musculus [2]) of 57% and an IC50 (Presenilin-1 [3]) of 26 nM. For the same compound, the IC50 (Presenilin-2) was 10 nM and the Activity (Mus musculus [4]) was 20%.
CC(C)S(=O)(=O)CC[C@@H]1OCC[C@@]2(S(=O)(=O)c3ccc(Cl)cc3)c3c(F)ccc(F)c3OC[C@@H]12 (racemic) [listing 2 of 2 here] showed a Ratio IC50 [5] of 6.
In the case of CC(C)S(=O)(=O)CC[C@@H]1OCC[C@@]2(S(=O)(=O)c3ccc(Cl)cc3)c3c(F)ccc(F)c3OC[C@@H]12, the IC50 (Presenilin-1 [1]) is reported as 6 nM, the Activity (Mus musculus [6]) is reported as 58% and the IC50 (Presenilin-1 [3]) is reported as 8 nM. It also gave an IC50 (Presenilin-2) of 3 nM and an Activity (Mus musculus [7]) of 2%.
CNC(=O)OCC[C@@H]1OCC[C@@]2(S(=O)(=O)c3ccc(Cl)cc3)c3c(F)ccc(F)c3OC[C@@H]12 (racemic) gave a Ratio IC50 [5] of 3, an IC50 (Presenilin-1 [1]) of 8 nM and an IC50 (Presenilin-1 [3]) of 8 nM. For the same compound, the IC50 (Presenilin-2) was 6 nM.
With CS(=O)(=O)CC[C@@H]1OCC[C@@]2(S(=O)(=O)c3ccc(Cl)cc3)c3c(F)ccc(F)c3OC[C@@H]12 the Activity (Mus musculus [8]) was “Non-toxic”, the Cmax [9] was 240 nM and the Activity (Canis familiaris [10]) was “Active”. For the same compound, the Ratio IC50 [5] was 25, the IC50 (Presenilin-1 [1]) was 1.3 nM and the clearance [11] was 20.8 mL/min/kg. The bioavailability [12] was 29%, the ED50 (Mus musculus [13]) was 0.4 mg/kg and the half-life [14] was 1 h. The Vd [15] was 3.4 L/kg, the half-life [16] was 4.6 h and the clearance [17] was 69 mL/min/kg. For the same compound, the Activity (Canis familiaris [18]) was “Active”, the half-life [19] was 23.9 h and the ED50 (Mus musculus [20]) was 0.4 mg/kg. For the same compound, the Activity (Mus musculus [21]) was 78%, the AUC(0-inf) [22] was 8.9 µM·h and the Vd [23] was 3.1 L/kg. For the same compound, the IC50 (Presenilin-1 [3]) was 4 nM, the IC50 (Presenilin-1 [24]) was 46 nM and the AUC(0-inf) [25] was 85.6 µM·h. For the same compound, the bioavailability [26] was 6.4%, the half-life [27] was 1.1 h and the Activity (Mus musculus [28]) was “Non-toxic”. It also gave a bioavailability [29] of 86%, a Vd [30] of 5.4 L/kg and an IC50 (Presenilin-2) of 1 nM. For the same compound, the AUC(0-inf) [31] was 1.4 µM·h, the ED50 (Mus musculus [32]) was 0.3 mg/kg and the Tmax [33] was 2 h. For the same compound, the Tmax [34] was 0.7 h, the Tmax [35] was 1.7 h and the clearance [36] was 1.7 mL/min/kg. For the same compound, the Activity (Canis familiaris [37]) was “Active”, the bioavailability [38] was 45% and the Activity (Mus musculus [39]) was 89%. For the same compound, the Cmax [40] was 1390 nM, the Vd [41] was 1.9 L/kg and the clearance [42] was 8.2 mL/min/kg. The Cmax [43] was 2740 nM, the AUC(0-inf) [44] was 1 µM·h and the Tmax [45] was 0.3 h. The ED50 (Mus musculus [46]) was 0.5 mg/kg and the Cmax [47] was 650 nM.
